ChEMBL document CHEMBL1828575, “Design, synthesis and antiproliferative activities of biarylolefins based on polyhydroxylated and carbohydrate scaffolds” (Eur J Med Chem, 2011)
Activity calls are given as the source filed them. The rule behind the calls is not given here.

How the values were obtained:
[1] = Cytotoxicity against human NCI60 cells assessed as cellular growth at 10 uM after 48 hrs by SRB assay relative to untreated control; type: functional
Outline: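 NCI-60 panel lines grown in RPMI 1640 with 5% FBS and 2 mM L-glutamine. Plated at 5000–40,000 cells/well and preincubated 24 h at 37 °C, 5% CO₂, with time-zero plates fixed in TCA. Compounds, dissolved in DMSO and diluted in medium, were applied for 48 h. Cells were TCA-fixed (10% final for adherent, 16% for suspension) and stained with 0.4% SRB in 1% acetic acid. Dye was solubilised in 10 mM Tris base and read at 515 nm; growth was expressed as a percentage of untreated control.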

[2] = organism: Ovis aries; experiment: Inhibition of sheep brain tubulin polymerization at 10 uM
Outline: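 Microtubule protein from sheep brain, purified by two assembly/disassembly cycles (37 °C/0 °C), in 100 mM MES pH 6.6, 1 mM EGTA, 0.5 mM MgCl₂. Compounds in DMSO were tested at a single concentration, with incubation at 37 °C for 10 min and then 0 °C for 5 min before measuring assembly rate, following a modified Guénard protocol.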

[3] = test system: OVCAR-8; experiment: Cytotoxicity against human OVCAR8 cells at 10^-6 M after 72 hrs by MTS assay; type: functional; details: OVCAR-8, 72 h, read-out: GI
Outline: (§1)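 Preliminary screen at 10^-5 and 10^-6 M. Cells were grown in RPMI with 10% fetal calf serum plus penicillin, streptomycin and fungizone under 5% CO₂, plated in 96-well plates, and dosed 24 h later from DMSO stocks (1% DMSO final, same in controls). After 72 h, MTS was added for 3 h at 37 °C and absorbance read at 490 nm. Inhibition was calculated as (1 − OD treated/OD control) × 100, in triplicate.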

[4] = test system: PC-3; experiment: Cytotoxicity against human PC3 cells at 10^-6 M after 72 hrs by MTS assay; type: functional; details: PC-3, 72 h, read-out: GI; outline: as §1
[5] = test system: A549; experiment: Cytotoxicity against human A549 cells at 10^-5 M after 72 hrs by MTS assay; type: functional; details: A549, 72 h, read-out: GI
Outline: (§2)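 Cells grown in RPMI with 10% fetal calf serum, penicillin, streptomycin and fungizone under 5% CO₂. Plated in 96-well plates and dosed 24 h later with compound in DMSO (1% final DMSO; controls got DMSO alone). After 72 h, MTS was added for 3 h at 37 °C and A490 read. Inhibition = (1 − OD treated/OD control) × 100, in triplicate.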

[6] = test system: HT-29; experiment: Cytotoxicity against human HT-29 cells at 10^-5 M after 72 hrs by MTS assay; type: functional; details: HT-29, 72 h, read-out: GI; outline: as §2
[7] = test system: PC-3; experiment: Cytotoxicity against human PC3 cells at 10^-5 M after 72 hrs by MTS assay; type: functional; details: PC-3, 72 h, read-out: GI; outline: as §1
[8] = test system: HL-60; experiment: Cytotoxicity against human HL60 cells at 10^-6 M after 72 hrs by MTS assay; type: functional; details: HL-60, 72 h, read-out: GI; outline: as §2
[9] = test system: HL-60; experiment: Cytotoxicity against human HL60 cells at 10^-5 M after 72 hrs by MTS assay; type: functional; details: HL-60, 72 h, read-out: GI; outline: as §2
[10] = test system: MIA PaCa-2; experiment: Cytotoxicity against human MIAPaCa2 cells at 10^-6 M after 72 hrs by MTS assay; type: functional; details: MIA PaCa-2, 72 h, read-out: GI
[11] = test system: SK-OV-3; experiment: Cytotoxicity against human SKOV3 cells at 10^-5 M after 72 hrs by MTS assay; type: functional; details: SK-OV-3, 72 h, read-out: GI; outline: as §1
[12] = test system: HCT-15; experiment: Cytotoxicity against human HCT15 cells at 10^-6 M after 72 hrs by MTS assay; type: functional; details: HCT-15, 72 h, read-out: GI; outline: as §2
[13] = test system: MIA PaCa-2; experiment: Cytotoxicity against human MIAPaCa2 cells at 10^-5 M after 72 hrs by MTS assay; type: functional; details: MIA PaCa-2, 72 h, read-out: GI
[14] = test system: SF-268; experiment: Cytotoxicity against human SF268 cells at 10^-5 M after 72 hrs by MTS assay; type: functional; details: SF-268, 72 h, read-out: GI; outline: as §1
[15] = test system: K562; experiment: Cytotoxicity against human K562 cells at 10^-5 M after 72 hrs by MTS assay; type: functional; details: K562, 72 h, read-out: GI; outline: as §2
[16] = Cytotoxicity against human MDA231 cells at 10^-5 M after 72 hrs by MTS assay; type: functional; details: MDA-MB-231, 72 h, read-out: GI; outline: as §1
[17] = test system: MCF7; experiment: Cytotoxicity against human MCF7 cells at 10^-6 M after 72 hrs by MTS assay; type: functional; details: MCF7, 72 h, read-out: GI
[18] = Cytotoxicity against human HL60R cells at 10^-6 M after 72 hrs by MTS assay; type: functional; details: read-out: GI; outline: as §2
[19] = test system: HCT-116; experiment: Cytotoxicity against human HCT116 cells at 10^-6 M after 72 hrs by MTS assay; type: functional; details: HCT-116, 72 h, read-out: GI; outline: as §2
[20] = test system: HT-29; experiment: Cytotoxicity against human HT-29 cells at 10^-6 M after 72 hrs by MTS assay; type: functional; details: HT-29, 72 h, read-out: GI; outline: as §2
[21] = Cytotoxicity against human MDA231 cells at 10^-6 M after 72 hrs by MTS assay; type: functional; details: MDA-MB-231, 72 h, read-out: GI; outline: as §1
[22] = test system: SF-268; experiment: Cytotoxicity against human SF268 cells at 10^-6 M after 72 hrs by MTS assay; type: functional; details: SF-268, 72 h, read-out: GI; outline: as §1
[23] = test system: OVCAR-8; experiment: Cytotoxicity against human OVCAR8 cells at 10^-5 M after 72 hrs by MTS assay; type: functional; details: OVCAR-8, 72 h, read-out: GI; outline: as §1
[24] = test system: K562; experiment: Cytotoxicity against human K562 cells at 10^-6 M after 72 hrs by MTS assay; type: functional; details: K562, 72 h, read-out: GI; outline: as §2
[25] = Cytotoxicity against human HL60R cells at 10^-5 M after 72 hrs by MTS assay; type: functional, HL-60; details: read-out: GI; outline: as §2
[26] = test system: HCT-15; experiment: Cytotoxicity against human HCT15 cells at 10^-5 M after 72 hrs by MTS assay; type: functional; details: HCT-15, 72 h, read-out: GI; outline: as §2
[27] = test system: A549; experiment: Cytotoxicity against human A549 cells at 10^-6 M after 72 hrs by MTS assay; type: functional; details: A549, 72 h, read-out: GI; outline: as §2
[28] = test system: SK-OV-3; experiment: Cytotoxicity against human SKOV3 cells at 10^-6 M after 72 hrs by MTS assay; type: functional; details: SK-OV-3, 72 h, read-out: GI; outline: as §1
[29] = test system: HCT-116; experiment: Cytotoxicity against human HCT116 cells at 10^-5 M after 72 hrs by MTS assay; type: functional; details: HCT-116, 72 h, read-out: GI; outline: as §2
[30] = test system: MCF7; experiment: Cytotoxicity against human MCF7 cells at 10^-5 M after 72 hrs by MTS assay; type: functional; details: MCF7, 72 h, read-out: GI

In the case of `COc1cc(/C(=C2\O[C@@H]([C@H]3COC(C)(C)O3)[C@H]3OC(C)(C)O[C@@H]23)c2ccc3c(c2)OCO3)cc(OC)c1OC`, the Activity [1] was 61%.

In the case of `COc1cc(C(=C2O[C@@H]([C@H]3COC(C)(C)O3)[C@H]3OC(C)(C)O[C@@H]23)c2cc(OC)c(OC)c(OC)c2)cc(OC)c1OC`, the Activity [1] was 105%.

In the case of `COc1cc(C(=C2O[C@@H]([C@H](O)CO)[C@H]3OC(C)(C)O[C@@H]23)c2cc(OC)c(OC)c(OC)c2)cc(OC)c1OC`, the Activity [1] was 103%.

In the case of `COc1cc([C@@H]2c3cc4c(cc3C[C@H]3COC(=O)[C@@H]32)OCO4)cc(OC)c1OC`, the “tubulin polymerization inhibition call (active/not active)” value [2] was “Active”.

`COc1cc(/C(=C2\O[C@@H]([C@H]3COC(C)(C)O3)[C@H]3OC(C)(C)O[C@@H]23)c2cccc([N+](=O)[O-])c2)cc(OC)c1OC` gave an inhibition of growth at 1 µM [3] of 0%, an inhibition of growth at 1 µM [4] of 2% and an inhibition of growth at 10 µM [5] of 12%. It also gave an inhibition of growth at 10 µM [6] of 0%, an inhibition of growth at 10 µM [7] of 0% and an inhibition of growth at 1 µM [8] of 2%. For the same compound, the inhibition of growth at 10 µM [9] was 22%, the inhibition of growth at 1 µM [10] was 4% and the inhibition of growth at 10 µM [11] was 40%. It also gave an inhibition of growth at 1 µM [12] of 6%, an inhibition of growth at 10 µM [13] of 0% and an inhibition of growth at 10 µM [14] of 20%. The inhibition of growth at 10 µM [15] was 9%, the inhibition of growth at 10 µM [16] was 16% and the inhibition of growth at 1 µM [17] was 7%. It also gave an inhibition of growth at 1 µM [18] of 13%, an inhibition of growth at 1 µM [19] of 5% and an inhibition of growth at 1 µM [20] of 7%. For the same compound, the inhibition of growth at 1 µM [21] was 0%, the inhibition of growth at 1 µM [22] was 12% and the inhibition of growth at 10 µM [23] was 0%. For the same compound, the inhibition of growth at 1 µM [24] was 8%, the inhibition of growth at 10 µM [25] was 29% and the inhibition of growth at 10 µM [26] was 5%. For the same compound, the inhibition of growth at 1 µM [27] was 10%, the inhibition of growth at 1 µM [28] was 15% and the inhibition of growth at 10 µM [29] was 8%. It also gave an inhibition of growth at 10 µM [30] of 11%.

With `COc1cc(C(=C(CO)CO)c2ccc3c(c2)OCO3)cc(OC)c1OC` the “tubulin polymerization inhibition call (active/not active)” value [2] was “inactive”.

With `COc1cc(/C(=C2\O[C@@H]([C@H](O)CO)[C@H]3OC(C)(C)O[C@@H]23)c2cccc(N)c2)cc(OC)c1OC` the “tubulin polymerization inhibition call (active/not active)” value [2] was “inactive” and the Activity [1] was 103%.

`COc1ccc(/C(=C2/O[C@@H]([C@H](O)CO)[C@H]3OC(C)(C)O[C@@H]23)c2cc(OC)c(OC)c(OC)c2)cc1O` gave an Activity [1] of 79%.
